ED50 and inhibition in vivo data for 51 molecules are collected here from ChEMBL document CHEMBL1124289, “6-(Alkylamino)-9-benzyl-9H-purines. A new class of anticonvulsant agents” (1988).

The first experiment relates to Rattus norvegicus. Kind of experiment: Protective effects in maximal electroshock induced seizures in rats following i.p. administration. It counts as functional. To be noted: ip. The procedure, abridged:
(§1)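 Male Sprague-Dawley rats, compound given orally or ip as a solution or fine dispersion in water or 5% methylcellulose before maximal electroshock. ED50 is the dose protecting 50% against hind-limb extension, by the Miller–Tainter method. Either ≥12 animals per dose at four doses (with standard error) or three doses with six animals per point.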
For orientation: In the maximal electroshock model the usual endpoint is tonic extension of the hind limbs.
`CN(C)c1ncnc2c1ncn2Cc1cccs1` gave an ED50 of 10 mg/kg. Take `Cc1ccccc1Cn1cnc2c(N(C)C)ncnc21`: the ED50 stood at 9 mg/kg. The same measure, in the same setting: in the case of `CCN(C)c1ncnc2c1ncn2Cc1ccccc1` it was 8 mg/kg; in that of `CN(C)c1ncnc2c1ncn2Cc1ccc(N)cc1`, 25 mg/kg; in that of `CN(C)c1ncnc2c1ncn2Cc1cccc(I)c1`, 11 mg/kg.

Consider `CN(C)c1ncnc2c1ncn2Cc1cccc(Cl)c1`, for which the median effective dose (ED50) was found to be 4.5 mg/kg.

Regarding `CN(C)c1ncnc2c1ncn2Cc1ccco1`, the ED50 is 18 mg/kg.

In turn, `CN(C)c1ncnc2c1ncn2Cc1cc(Cl)cc(Cl)c1` registered a median effective dose (ED50) of 7 mg/kg. In turn, `CNc1ncnc2c1ncn2Cc1ccccc1` came in with an ED50 of 5 mg/kg.

`CN(C)c1ncnc2c1ncn2Cc1ccccc1`: it took a dose of 6 mg/kg to reach the 50% effect level (ED50). `CN(C)c1ncnc2c1ncn2Cc1ccccc1F` came in with an ED50 of 8.8 mg/kg. On to `CN(C)c1ncnc2c1ncn2Cc1cccc(F)c1`, for which it took a dose of 8.4 mg/kg to reach the 50% effect level (ED50).

Consider `Cc1cccc(Cn2cnc3c(N(C)C)ncnc32)c1`, for which the 50% effect level (ED50) was put at a dose of 25 mg/kg. As to `c1ccc(Cn2cnc3c(NC4CC4)ncnc32)cc1`, the ED50 is 8.6 mg/kg. For the molecule `CN(C)c1ncnc2c1ncn2Cc1ccccc1[N+](=O)[O-]`, the ED50 worked out at 25 mg/kg. The same measure, in the same setting: the result for `CN(C)c1ncnc2c1ncn2Cc1ccccc1N` reads 20 mg/kg; that for `CN(C)c1ncnc2c1ncn2Cc1cccc(C(F)(F)F)c1`, 12 mg/kg; that for `CN(C)c1ncnc2c1ncn2Cc1cccc(Br)c1`, 13 mg/kg. Turning to `COc1cccc(Cn2cnc3c(N(C)C)ncnc32)c1`, the ED50 is 12.5 mg/kg. As to `COc1ncnc2c1ncn2Cc1ccccc1` [9-BENZYL-6-METHOXY-9H-PURINE], it took a dose of 10 mg/kg to reach the 50% effect level (ED50). As to `O=C1NC(=O)C(c2ccccc2)(c2ccccc2)N1` [PHENYTOIN], the 50% effect level (ED50) was put at a dose of 9.6 mg/kg.

For the next experiment, the species on record is Rattus norvegicus. The experiment can be described thus: Ability to protect Sprague-Dawley male rats against maximal electroshock-induced seizures (MES) perorally. To be noted: po. Format: functional. An outline of the steps: as §1
`CCN(C)c1ncnc2c1ncn2Cc1ccccc1` gave an ED50 of 30 mg/kg. `CN(C)c1ncnc2c1ncn2Cc1cccc(Cl)c1` gave an ED50 of 18 mg/kg. Turning to `CNc1ncnc2c1ncn2Cc1ccccc1`, the ED50 was determined as 12 mg/kg. Regarding `CN(C)c1ncnc2c1ncn2Cc1ccccc1`, the ED50 turned out to be 12 mg/kg. The same measure, in the same setting: in the case of `COc1ncnc2c1ncn2Cc1ccccc1` [9-BENZYL-6-METHOXY-9H-PURINE] it was 21 mg/kg. Still for that read-out and setting: the result for `O=C1NC(=O)C(c2ccccc2)(c2ccccc2)N1` [PHENYTOIN] reads 20 mg/kg.

In a further experiment the test system is Rattus norvegicus. The experiment can be described thus: Ability to protect Sprague-Dawley male rats against maximal electroshock-induced seizures (MES) intraperitoneally; Inhibition at 12.5 mg/kg. To be noted: ip, route intraperitoneal. Format: functional. The procedure, abridged:
(§2)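 Male Sprague-Dawley rats dosed with compound as a solution or fine dispersion in water or 5% methylcellulose, then given maximal electroshock. Protection means abolition of the hind-limb extensor component.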
In turn, `CN(C)c1ncnc2c1ncn2-c1ccccc1` had an inhibition in vivo at 12.5 mg/kg of 0%.

The subject of the next experiment is Rattus norvegicus. Kind of experiment: Ability to protect Sprague-Dawley male rats against maximal electroshock-induced seizures (MES) intraperitoneally. Inhibition at 25 mg/kg. The following applies: ip, route intraperitoneal. It counts as functional. The procedure, abridged:
as §2
For `CC(C)N(C)c1ncnc2c1ncn2Cc1ccccc1`, 25 mg/kg produced 17% inhibition in vivo. Regarding `c1ccc(Cn2cnc3c(N4CCC4)ncnc32)cc1`, 25 mg/kg produced 17% inhibition in vivo.

In turn, `COc1ccc(Cn2cnc3c(N(C)C)ncnc32)cc1` gave an inhibition in vivo at 25 mg/kg of 0%. `CN(C)c1ncnc2c1ncn2Cc1ccccc1Cl` returned an inhibition in vivo at 25 mg/kg of 84%. Same read-out and setting: the result for `CN(C)c1ncnc2c1ncn2Cc1cccc([N+](=O)[O-])c1` reads 17%. In turn, `CN(C)c1ncnc2c1ncn2Cc1ccc(F)cc1` gave an inhibition in vivo at 25 mg/kg of 33%. `C[C@H](c1ccccc1)n1cnc2c(N(C)C)ncnc21` registered an inhibition in vivo at 25 mg/kg of 33%. As to `C[C@@H](c1ccccc1)n1cnc2c(N(C)C)ncnc21`, the inhibition in vivo at 25 mg/kg was determined as 33%. On the same count and under the same terms, in the case of `Oc1ncnc2c1ncn2Cc1ccccc1` it was 17%; in that of `CN(C)c1ncnc2c1ncn2CC1CCCCC1`, 0%; in that of `c1ccc(Cn2cnc3c(Nc4ccccc4)ncnc32)cc1`, 0%. In turn, `Cc1ccc(Cn2cnc3c(N(C)C)ncnc32)cc1` gave an inhibition in vivo at 25 mg/kg of 0%. `CN(C=O)c1ncnc2c1ncn2Cc1ccccc1` showed an inhibition in vivo at 25 mg/kg of 0%. In the case of `CN(C)c1ncnc2c1ncn2Cc1ccc(Cl)c(Cl)c1`, testing at 25 mg/kg gave an inhibition in vivo of 0%. Same read-out and setting: in the case of `CN(C)c1ncnc2c1ncn2Cc1cccc(OCc2ccccc2)c1` it was 33%; in that of `OCCNc1ncnc2c1ncn2Cc1ccccc1`, 84%; in that of `CN(C)c1ncnc2c1ncn2Cc1cccc(O)c1`, 0%. `CN(C)c1ncnc2c1ncn2Cc1ccc(Cl)cc1` returned an inhibition in vivo at 25 mg/kg of 0%.

On to `CN(C)c1ncnc2c1ncn2Cc1ccc(C#N)cc1`, for which the inhibition in vivo at 25 mg/kg worked out at 0%. Still for that read-out and setting: the result for `COc1ccccc1Cn1cnc2c(N(C)C)ncnc21` reads 0%; that for `CN(C)c1ncnc2c1ncn2CCc1ccccc1`, 33%.

As for `CN(C)c1ncnc2c1ncn2Cc1ccc([N+](=O)[O-])cc1`, testing at 25 mg/kg gave an inhibition in vivo of 0%. On to `CN(c1ncnc2c1ncn2Cc1ccccc1)C1CCCC1`, for which the inhibition in vivo at 25 mg/kg was determined as 17%. `CN(C)c1ncnc2c1ncn2Cc1cccc(C#N)c1` had an inhibition in vivo at 25 mg/kg of 17%.

The molecule `CN(C)c1ncnc2c1ncn2C` gave an inhibition in vivo at 25 mg/kg of 33%. For `CN(C)c1ncnc2c1ncn2Cc1ccc(O)cc1`, at 25 mg/kg the inhibition in vivo was 0%.

`CSc1ncnc2c1ncn2Cc1ccccc1` [9-BENZYL-6-METHYLSULFANYL-9H-PURINE] displayed an inhibition in vivo at 25 mg/kg of 30%.

In the case of `Nc1ncnc2c1ncn2Cc1ccccc1` [9-BENZYL-9H-ADENINE], the inhibition in vivo at 25 mg/kg turned out to be 33%.

As to `c1ccc(Cn2cnc3cncnc32)cc1` [9-BENZYL-9H-PURINE], 25 mg/kg produced 33% inhibition in vivo.

For the next experiment, the system named is Rattus norvegicus. Kind of experiment: Ability to protect Sprague-Dawley male rats against maximal electroshock-induced seizures (MES) per orally; Inhibition at 25 mg/kg. It counts as functional. To be noted: po. The procedure, abridged: as §2
In the case of `OCCNc1ncnc2c1ncn2Cc1ccccc1`, the inhibition in vivo at 25 mg/kg was 17%.

Broadly, the ED50 is the dose at which the effect has come halfway, by size or by number of responders. For orientation: inhibition in vivo means the drop in the measured response relative to a control, in per cent. Higher therefore signals a response far below the control.
